ChEMBL document CHEMBL5532751, “Identification of chalcone analogues as anti-inflammatory agents through the regulation of NF-κB and JNK activation” (RSC Med Chem, 2024)
Active and inactive are the calls of the source. The calls are words filed in the database; no cut-off is given here.

What was measured:
[1] = test system: RAW264.7; assay: Cytotoxicity against mouse RAW264.7 cells assessed as cell survival at 20 uM incubated for 4 hrs by CCK-8 method; type: toxicity, cell-based; details: raw264.7, 4 h
Procedure, shortened: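 RAW 264.7 cells seeded at 20 000 per well, grown 24 h at 37 °C, exposed to compound for 4 h. CCK-8 (WST-8) reagent then added for 50 min at 37 °C, absorbance read at 450 nm. Survival = (test − blank)/(untreated medium control − blank) × 100%, blank being medium without cells.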

[2] = test system: RAW264.7; assay: Antiinflammatory activity in LPS-induced mouse RAW264.7 cells assessed as inhibition of TNF-alpha release preincubated for 2 hrs followed by LPS stimulation for 24 hrs by ELISA method; type: functional, cell-based; details: for Activity: dose 2.5-40 µM, time 26.0 hrs
Procedure, shortened: (§1)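 RAW264.7 macrophages pretreated 2 h with compound at 2.5, 5, 10, 20 and 40 μM, then LPS 1 μg mL−1 for 24 h. Cytokine in supernatant measured with commercial ELISA kits per the manufacturers' protocols. IC50 derived from the dose series. Mean ± SD.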

[3] = test system: RAW264.7; assay: Antiinflammatory activity in LPS-induced mouse RAW264.7 cells assessed as inhibition of IL-1beta release preincubated for 2 hrs followed by LPS stimulation for 24 hrs by ELISA method; type: functional, cell-based; details: for Activity: dose 2.5-40 µM, time 26.0 hrs; procedure, shortened: as §1
[4] = test system: RAW264.7; assay: Antiinflammatory activity in LPS-induced mouse RAW264.7 cells assessed as inhibition of IL-6 release preincubated for 2 hrs followed by LPS stimulation for 24 hrs by ELISA method; type: functional, cell-based; details: for Activity: dose 2.5-40 µM, time 26.0 hrs; procedure, shortened: as §1
[5] = test system: RAW264.7; assay: Antiinflammatory activity in LPS-induced mouse RAW264.7 cells assessed as inhibition of iNOS activity preincubated for 2 hrs followed by LPS stimulation for 24 hrs by ELISA method; type: functional, cell-based
[6] = test system: RAW264.7; assay: Antiinflammatory activity in LPS-induced mouse RAW264.7 cells assessed as inhibition of PGE2 production preincubated for 2 hrs followed by LPS stimulation for 24 hrs by ELISA method; type: functional, cell-based
[7] = test system: RAW264.7; assay: Antiinflammatory activity in LPS-induced mouse RAW264.7 cells assessed as decrease in iNOS protein level at 10 to 40 uM preincubated for 2 hrs followed by LPS stimulation for 24 hrs by Western blot analysis; type: functional, cell-based; details: dose 10-40 µM, time 26.0 hrs
Procedure, shortened: (§2)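 RAW264.7 cells given compound at 10, 20 or 40 μM, then LPS (1 μg mL−1). Lysis in 1% Triton X-100 buffer with phosphatase and protease inhibitors, 30 min on ice. Protein quantified by BCA, run on 10% SDS-PAGE, transferred to PVDF. Primary antibody overnight at 4 °C, HRP secondary 2 h at room temperature, ECL detection. β-Actin as loading control. Mean ± SD, n = 3.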

[8] = test system: RAW264.7; assay: Antiinflammatory activity in LPS-induced mouse RAW264.7 cells assessed as decrease in COX-2 protein level at 10 to 40 uM preincubated for 2 hrs followed by LPS stimulation for 24 hrs by Western blot analysis; type: functional, cell-based; details: dose 10-40 µM, time 26.0 hrs; procedure, shortened: as §2
[9] = test system: RAW264.7; assay: Antiinflammatory activity in LPS-induced mouse RAW264.7 cells assessed as downregulation of TNF-alpha mRNA expression level preincubated for 2 hrs followed by LPS stimulation for 6 hrs by RT-qPCR analysis; type: functional, cell-based; details: dose 5-20 µM, time 8.0 hrs
Procedure, shortened: (§3)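 RAW264.7 cells pretreated 2 h with compound at 5, 10 or 20 μM or vehicle, then LPS 1 μg mL−1 for 6 h. Total RNA extracted and target mRNAs quantified by RT-qPCR, normalized to β-actin mRNA. Mean ± SD of three independent experiments.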

[10] = test system: RAW264.7; assay: Antiinflammatory activity in LPS-induced mouse RAW264.7 cells assessed as downregulation of IL-1beta mRNA expression level preincubated for 2 hrs followed by LPS stimulation for 6 hrs by RT-qPCR analysis; type: functional, cell-based; details: dose 5-20 µM, time 8.0 hrs; procedure, shortened: as §3
[11] = test system: RAW264.7; assay: Antiinflammatory activity in LPS-induced mouse RAW264.7 cells assessed as downregulation of IL-6 mRNA expression level preincubated for 2 hrs followed by LPS stimulation for 6 hrs by RT-qPCR analysis; type: functional, cell-based; details: dose 5-20 µM, time 8.0 hrs; procedure, shortened: as §3
[12] = test system: RAW264.7; assay: Antiinflammatory activity in LPS-induced mouse RAW264.7 cells assessed as downregulation of iNOS mRNA expression level preincubated for 2 hrs followed by LPS stimulation for 6 hrs by RT-qPCR analysis; type: functional, cell-based; details: dose 5-20 µM, time 8.0 hrs; procedure, shortened: as §3
[13] = test system: RAW264.7; assay: Antiinflammatory activity in LPS-induced mouse RAW264.7 cells assessed as downregulation of COX-2 mRNA expression level preincubated for 2 hrs followed by LPS stimulation for 6 hrs by RT-qPCR analysis; type: functional, cell-based; details: dose 5-20 µM, time 8.0 hrs; procedure, shortened: as §3
[14] = test system: RAW264.7; assay: Inhibition of NF-kB signaling activation in LPS-induced mouse RAW264.7 cells assessed as downregulation of p65 phosphorylation preincubated for 2 hrs followed by LPS addition for 2 hrs by Western blot analysis; type: cell-based; details: dose 10-40 µM, time 4.0 hrs
Procedure, shortened: (§4)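 RAW264.7 macrophages pretreated 2 h with vehicle (DMSO) or compound at 10, 20 or 40 μM, then LPS 1 μg mL−1 for 2 h. p-p65 and p-JNK detected by Western blot, normalized to β-actin and to total p65 or JNK. Optical density expressed as % of control; mean ± SEM of at least three independent experiments.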

[15] = test system: RAW264.7; assay: Inhibition of JNK signaling activation in LPS-induced mouse RAW264.7 cells assessed as downregulation of JNK phosphorylation preincubated for 2 hrs followed by LPS addition for 2 hrs by Western blot analysis; type: cell-based; details: dose 10-40 µM, time 4.0 hrs; procedure, shortened: as §4
[16] = test system: RAW264.7; assay: Antiinflammatory activity in LPS-induced mouse RAW264.7 cells assessed as inhibition of NO production at 20 uM preincubated for 2 hrs followed by LPS stimulation for 24 hrs by Griess reagent based assay; type: functional, cell-based; details: time 26.0 hrs
Procedure, shortened: (§5)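 Cells at 100 000 per well, grown 36 h in DMEM with 10% heat-inactivated FBS at 37 °C, 5% CO2. Pretreated 2 h with compound (20 μM in the screen), then LPS 1 μg mL−1 for 24 h. Supernatant mixed with Griess reagent, absorbance read at 540 nm, nitrite read from a sodium nitrite standard curve. Expressed as % of LPS control; ≥3 independent experiments, each in triplicate.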

[17] = test system: RAW264.7; assay: Antiinflammatory activity in LPS-induced mouse RAW264.7 cells assessed as inhibition of NO production preincubated for 2 hrs followed by LPS stimulation for 24 hrs by Griess reagent based assay; type: functional, cell-based; procedure, shortened: as §5
[18] = test system: RAW264.7; assay: Antiinflammatory activity in LPS-induced mouse RAW264.7 cells assessed as reduction in NO production at 20 uM preincubated for 2 hrs followed by LPS stimulation for 24 hrs by Griess reagent based assay; type: functional, cell-based; details: time 26.0 hrs; procedure, shortened: as §5
[19] = test system: RAW264.7; assay: Inhibition of ROS production in LPS-induced mouse RAW264.7 cells preincubated for 2 hrs followed by LPS stimulation for 24 hrs by Real-time single cell multi-mode analyzer; type: functional, cell-based; details: dose 10-40 µM, time 26.0 hrs
Procedure, shortened: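 Cells on confocal dishes at 100 000 per well for 36 h, pretreated 2 h with compound at 10, 20 or 40 μM, then LPS 1 μg mL−1 for 24 h. Loaded with 50 μM H2DCFDA in PBS for 30 min in the dark. ROS read per cell on a real-time single-cell multi-mode analyzer. Mean ± SD.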

Compound	Activity [1]	IC50 [2] [µM]	Activity [2]	IC50 [3] [µM]	Activity [3]	IC50 [4] [µM]	Activity [4]	IC50 [5] [µM]	IC50 [6] [µM]	Activity [7]	Activity [8]	Activity [9]	Activity [10]	Activity [11]	Activity [12]	Activity [13]	inhibition [14]	inhibition [15]	Activity [16]	other results
COc1ccc(C(=O)/C=C/c2cc(OC)c(OC)c(OC)c2)cc1OC	Non-Toxic	7.9	Dose-Dependent Effect	12.3	Dose-Dependent Effect	2.1	Dose-Dependent Effect	4.6	4	Active	Active	Dose-Dependent Effect	Dose-Dependent Effect	Dose-Dependent Effect	Dose-Dependent Effect	Dose-Dependent Effect	Dose-Dependent Effect	Dose-Dependent Effect	–	–
COc1ccc(CCC(=O)c2ccc(O)cc2)c(OC)c1	–	–	–	–	–	–	–	–	–	–	–	–	–	–	–	–	–	–	–	inhibition [16]: inactive
COc1ccc(/C=C/C(=O)c2cc(OC)c(OC)c(OC)c2)cc1OC	Non-Toxic	7.1	Dose-Dependent Effect	10	Dose-Dependent Effect	8.4	Dose-Dependent Effect	11.9	9.5	Active	Active	Dose-Dependent Effect	Dose-Dependent Effect	Dose-Dependent Effect	Dose-Dependent Effect	Dose-Dependent Effect	Dose-Dependent Effect	Dose-Dependent Effect	–	IC50 [17]: 7.6 µM; Activity ([17]; dose 2.5-40 µM, time 26.0 hrs): Dose-Dependent Effect; Activity [18]: Active; inhibition [19]: Dose-Dependent Effect
COc1ccc(C(=O)CCc2ccc(OC)c(OC)c2)cc1	–	–	–	–	–	–	–	–	–	–	–	–	–	–	–	–	–	–	inactive	–
COc1cc(CCC(=O)c2ccc(F)c(C)c2)cc(OC)c1OC	–	–	–	–	–	–	–	–	–	–	–	–	–	–	–	–	–	–	inactive	–
